TAAR1 ag = human TAAR1 agonism | Q96RJ0 | CHO RD-HGA16 TAAR1, Fluo-8 calcium fluorescence; vehicle wells 0%, saturating PEA agonist 100% | activation, % at 3 µM | 0.99% of 360,000 active | AID 624467;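 active = activation above the mean activation of all test compounds in the run plus 3 SD, cut at about 38% in these data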
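Benchmarks: low control DMSO, high control PEA (EC100); System: CHO RD-HGA16 cells carrying human TAAR1 plus Gα16; Detection: Fluo-8 fluorescence, 5 s baseline then 140 s kinetic read; Schedule: 17-24 h plating, Fluo-8 75 min 37 °C, 30 min RT; Read-out basis: % activation from peak over basal fluorescence ratio, DMSO-to-PEA scaled.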
OX1R antag-1 = antagonists of human orexin 1 receptor; inhibition, % at 5 µM; 0.43% of 330,000 active; O43613; CHO/OX1R cells, Fluo-8 calcium fluorescence, orexin A; AID 434989;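 active = inhibition above its plate's threshold, mean inhibition of all tested compounds on the plate plus 3 SD, cut at about 37% in these data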
Target sequence (O43613 whole entry, looked up): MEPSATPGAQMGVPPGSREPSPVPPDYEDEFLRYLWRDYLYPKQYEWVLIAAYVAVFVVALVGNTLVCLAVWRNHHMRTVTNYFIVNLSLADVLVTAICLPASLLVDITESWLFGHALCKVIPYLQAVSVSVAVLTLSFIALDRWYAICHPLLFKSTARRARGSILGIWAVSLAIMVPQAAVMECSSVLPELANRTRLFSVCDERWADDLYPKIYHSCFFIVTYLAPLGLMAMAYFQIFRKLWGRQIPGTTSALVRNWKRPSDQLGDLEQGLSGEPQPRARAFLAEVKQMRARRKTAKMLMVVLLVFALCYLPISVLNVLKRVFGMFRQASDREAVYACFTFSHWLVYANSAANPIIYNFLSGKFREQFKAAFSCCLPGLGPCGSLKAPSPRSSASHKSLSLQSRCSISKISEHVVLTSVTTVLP
OX1R antag-2 = antagonists of human orexin 1 receptor (OX1R). O43613. AID 485270. inhibition, % at 6.6 µM. OX1R-expressing cells, FRET antagonist read-out. 1.8% of 330,000 active; in the data active = inhibition mostly above about 38%, no sharp cut-off; inactive = mostly below about 40%
CHO parental Ca = counter-screen: ATP calcium response change in parental CHO cells; parental CHO-K1, ATP-induced calcium, Fluo-8 fluorescence; inhibition, % at 5.6 µM; 0.63% of 330,000 active;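 active = inhibition above that plate's mean sample inhibition plus 3 SD, cut at about 26% in these data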
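Assay system: untransfected parental CHO cell line. Also added: ATP agonist challenge. Dosing: one dose, 5.6 µM nominal. Measured by: Fluo-8 fluorescence. Read-out: % inhibition. Benchmarks: ATP wells versus no-ATP DMSO wells. Repeats: no replicates.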
TAAR1 antagonist = antagonists of human TAAR1. Q96RJ0. AID 624466. 1.5% of 360,000 active. inhibition, % at 3 µM. CHO RD-HGA16 TAAR1, Fluo-8 calcium fluorescence, antagonist;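 active = inhibition above a per-plate cutoff, the mean inhibition of test compounds on that plate plus 3 SD, cut at about 49% in these data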
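System: RD-HGA16 CHO cells with stable hTAAR1 and Gα16 | Probe or stimulus: EC80 β-phenethylamine stimulus | Dosing: 3 µM, single point | Times: Dye loading 75 min at 37 °C, then 30 min room temperature | Measured by: Fluo-8 calcium-sensitive fluorescence | Read-out basis: % inhibition of agonist calcium response | Replicates: n of 1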
GalR3 antag = antagonists of human GalR3; O60755; HEK293 GalR3-CNG cAMP membrane potential fluorescence; galR3 body fused to GalR1 C-terminus; inhibition, % at 3 µM; 0.44% of 360,000 active; AID 651719;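 active = inhibition above the screen-wide average plus 3 SD, cut at about 13% in these data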;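 note: forskolin and galanin both at EC90 stimulate the cells; cAMP rise reported by CNG channel membrane potential dye signal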
Target sequence (O60755 1-299 limits assumed): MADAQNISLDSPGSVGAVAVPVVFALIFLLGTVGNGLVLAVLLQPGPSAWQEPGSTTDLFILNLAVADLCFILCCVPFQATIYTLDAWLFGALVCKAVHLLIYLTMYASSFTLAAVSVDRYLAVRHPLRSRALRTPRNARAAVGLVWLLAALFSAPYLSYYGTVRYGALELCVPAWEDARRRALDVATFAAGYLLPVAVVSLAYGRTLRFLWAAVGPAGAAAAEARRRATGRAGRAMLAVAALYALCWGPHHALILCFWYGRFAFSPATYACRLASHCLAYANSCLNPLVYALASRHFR
Of the large screens only hits and unclear results are named; the others gave an inactive call. A selection: hits, their analogues and other compounds. The true share with any hit is near 4.2%.

COc1ccc(C)cc1S(=O)(=O)N1CCc2ccccc2C1	none
CN(CC(=O)NC1CC1)S(=O)(=O)c1ccc(F)cc1	none
O=C1c2ccccc2C(=O)c2c(O)c(O)cc(O)c21	OX1R antag-2 28 (no result: GalR3 antag)
COc1ccccc1OCCNC(=O)CN(c1cccc(C)c1)S(=O)(=O)c1ccccc1	OX1R antag-2 72, TAAR1 antagonist 49
CN(c1ccc(C(=O)NCc2ccccc2)cc1)S(C)(=O)=O	none
CCC(C)Sc1ccc(-c2nc3ccc(C)cn3c2NCc2ccccc2)cc1OC (stereo unspecified)	OX1R antag-1 56 (no result: TAAR1 ag, TAAR1 antagonist, GalR3 antag)
CCCCCCC[C@@H](C/C=C/CCC(=O)N(C)C/C(=C/Cl)C/C(=C\C(=O)N1CC(OC)=CC1=O)OC)OC	OX1R antag-1 57.1, OX1R antag-2 41.8
COc1cccc(/C=N/n2c(COc3ccccc3)n[nH]c2=S)c1OC	none
Cc1ccc(S(=O)(=O)Nc2c(NC3CCCCC3)c3ccccc3oc2=O)cc1C	none
NC(c1csc(Nc2cc(Oc3ccccc3)ncn2)n1)C1CCCCC1 (stereo unspecified)	TAAR1 ag 42.7 (no result: OX1R antag-1, OX1R antag-2, CHO parental Ca)
CCNC(=O)OCc1cn(-c2ccccc2)nn1	none
Nn1cnnc1N/N=C/c1ccc(F)cc1	OX1R antag-2 65.1
COC(=O)C1=C(C)N(Cc2ccccc2)C(=NCc2cccc(C(F)(F)F)c2)N[C@H]1c1cccc(F)c1	TAAR1 ag 42
O=C(COC(=O)c1cc([N+](=O)[O-])ccc1N1CCOCC1)Nc1cccc(F)c1	OX1R antag-2 71
O=C(NCCN1CCN(c2ccccc2)CC1)Nc1ccc(Cl)cc1	none
CC(C)COC(=O)c1cccc2c1-c1ccccc1/C2=N\O	CHO parental Ca 41
Cc1nnc(SCc2ccc(C(=O)O)cc2)s1	none
O=C(O)c1ccc(S(=O)(=O)/N=C2\C=C(Nc3ccccc3F)C(=O)c3ccccc32)cc1	OX1R antag-2 63.4
O=C(CN1CCN(Cc2ccccc2)CC1)N=Nc1c(O)[nH]c2ccccc12	none
CCc1ccc(NC(=O)CSc2nc(CSc3ccc(C)cc3)cc(=O)[nH]2)cc1	none
COC(=O)c1cc2c(cc1Cl)N1CCCCCC1=NS2(=O)=O	none
COc1ccc(COc2cc(-c3cccc(OC)c3)nc3ccc(NC(=O)c4ccccc4)cc23)cc1	TAAR1 antagonist 53
O=C(Nc1ccc(N2CCOCC2)c(S(=O)(=O)Nc2ccccc2Cl)c1)c1ccc(=O)[nH]n1	none (no result: OX1R antag-1, OX1R antag-2, CHO parental Ca)
Cc1c(NC(=O)c2ccc(C(=O)Nc3c(C)n(C)n(-c4ccccc4)c3=O)cc2)c(=O)n(-c2ccccc2)n1C	none
O=C(CN1CCCCC1)Nc1cccc([N+](=O)[O-])c1	none
CCOc1ccccc1NCc1cc(=O)oc2cc(C)ccc12	OX1R antag-2 47
Nc1ccc2oc(-c3cc(Br)ccc3Cl)nc2c1	OX1R antag-2 47 (no result: TAAR1 ag, TAAR1 antagonist, GalR3 antag)
CN1CCC(NC(=O)Nc2cccc(C(F)(F)F)c2)CC1	none
Cc1cc(=O)[nH]c(SCC(=O)O)c1C#N	none
Cc1ccnc(Nc2nc(-c3ccccc3)cs2)c1	none
O=C(Cc1ccc(S(=O)(=O)N2CCOCC2)s1)Nc1ccccc1N1CCCC1	none
Cc1c(C(=O)OCC(=O)N(C)Cc2ccc(Cl)cc2)oc2ccccc12	OX1R antag-2 53
N#CC1=C(N)NC(SCc2ccc(Br)cc2)=C(C#N)C12CCCCC2	CHO parental Ca 45.4
CCOC(=O)N/N=C/c1ccccc1F	none
O=C(Nc1ccc(OC(F)(F)F)cc1)Nc1cccc([N+](=O)[O-])c1	OX1R antag-2 79, CHO parental Ca 73, TAAR1 antagonist 53
COc1cccc(C(=O)O)c1OS(=O)(=O)c1ccc(C)cc1	none (no result: OX1R antag-1, OX1R antag-2, CHO parental Ca)
CN(C(=O)c1ccc(NC(=O)C2CCN(C(=O)OC(C)(C)C)CC2)cc1)C1CC1	none
CC1CC(C)CN(C(=O)COC(=O)c2cc([N+](=O)[O-])ccc2N2CCOCC2)C1 (stereo unspecified)	OX1R antag-2 53
CCOc1cc(S(=O)(=O)NCc2cccs2)ccc1Cl	none
CCOc1ccc(OCC)c(NC(=O)C2CCN(S(=O)(=O)c3cccnc3)CC2)c1	none
CC(C)CSc1nnc2c(n1)[nH]c1ccccc12	none
COc1ccc(-c2sc3ccccc3c2-c2ccc(O)cc2)cc1	none
O=C(c1cc(-c2ccc(Cl)cc2)on1)N1CCc2ccccc2C1	TAAR1 ag 39.1
O=C(Nc1ccccc1Br)C1CCCN1S(=O)(=O)c1cccc2nsnc12 (stereo unspecified)	OX1R antag-2 56
CCn1c(O)c(C=Nc2ccccc2)sc1=S	OX1R antag-2 59
COc1ccc(CSc2nc3ccccc3c(=O)[nH]2)cc1F	TAAR1 antagonist 50
Cc1ccc(-c2ccc(CN3C(C)C(=O)N(Cc4cn(CCC5OCCO5)nn4)CCS3(=O)=O)cc2)cc1 (stereo unspecified)	none (no result: OX1R antag-1, OX1R antag-2, CHO parental Ca)
CS(=O)(=O)c1ncc(Cl)c(C(=O)Nc2ccc(OC(F)F)cc2)n1	OX1R antag-2 53.1 (no result: TAAR1 ag, TAAR1 antagonist, GalR3 antag)
Cc1csc2nc(CSc3nncn3-c3ccccc3)c(Br)n12	none
CCOC(=O)N1CCN(C(=O)CSCC(=O)Nc2nc(-c3ccc(-c4ccccc4)cc3)cs2)CC1	OX1R antag-1 52.8, OX1R antag-2 47.9, CHO parental Ca 90.8, TAAR1 antagonist 70.2 (no result: GalR3 antag)
CCc1nn2c(N)c(/C=C3\C=Nc4ccccc43)c(=O)nc2s1	none
O=C(Nc1cccc(C(F)(F)F)c1)c1scc2c1OCCO2	CHO parental Ca 43
CCc1nnc(N/N=C/c2ccccc2F)n1N	OX1R antag-2 74
CC(C)C(=O)NNS(=O)(=O)c1ccccc1[N+](=O)[O-]	none
O=C(Nc1ccccc1F)C1CCCN1S(=O)(=O)c1cccc2nsnc12 (stereo unspecified)	OX1R antag-2 68
Cc1c(Cl)c([N+](=O)[O-])nn1CCCC(=O)N1CCN(c2ccccc2)CC1	none
Cc1ccc(C(=O)N2NC(c3ccc(F)cc3)C3C(=O)N(c4ccc(C)c(C)c4)C(=O)C32)cc1 (stereo unspecified)	TAAR1 ag 38
COCOCCn1cc(CN2CCS(=O)(=O)N(Cc3ccc(-c4ccc(Cl)c(Cl)c4)cc3)C(C)C2=O)nn1 (stereo unspecified)	TAAR1 antagonist 59.1 (no result: OX1R antag-1, OX1R antag-2, CHO parental Ca)
Cc1ccc(/C=C/C(=O)O)cc1S(=O)(=O)N1CCc2ccccc21	none
CSc1ncccc1C(=O)Nc1ccc2nc(C)sc2c1	none
CC1C(=O)N(Cc2cn(CCC3OCCCO3)nn2)CCS(=O)(=O)N1Cc1ccc(-c2ccc(Cl)c(Cl)c2)cc1 (stereo unspecified)	TAAR1 antagonist 69.1 (no result: OX1R antag-1, OX1R antag-2, CHO parental Ca)
COC(=O)CCCC1=CC2=CC(=O)C(C)(OC(=O)c3cccs3)C(=O)C2=CN1CCCOC(C)C (stereo unspecified)	OX1R antag-2 63.2
Cc1cc(C)cc(OCC(=O)N(Cc2ccccc2)C2CCS(=O)(=O)C2)c1 (stereo unspecified)	none
O=C1/C(=C/c2ccccc2)Nc2ccccc21	OX1R antag-1 50.3, CHO parental Ca 35.7
Cc1ccc(NC(=O)Nc2ccc3c(c2)N(C)C(=O)CS3)cc1C	TAAR1 antagonist 50
Cc1cccc(CSC(Nc2ccc(F)cc2)=C(C#N)C#N)c1	CHO parental Ca 25.2
CC1(C2CC2)NC(=O)N(CC(=O)Nc2ccc(C(F)(F)F)cc2)C1=O (stereo unspecified)	none
O=C1c2ccc(Cl)cc2S(=O)(=O)c2cccc(C(=O)N3CCC(Cc4ccccc4)CC3)c21	none
C#CCOc1ccccc1C(N)=O	none

Screens (PubChem)
